This sample holds only a part of the variants without activity.
B1: tRNA (parent)
chain: GUUCCGUUGGCGUAAUGGUAACGCGUCUCCCUCCUAAGGAGAAGACUGCGGGUUCGAGUCCCGUACGGAACG

Variants of: B1
Experiment: yeast fitness relative to wild type (ratio to wild type); higher = fitter; tRNA-Arg(CCU), competitive growth, 37 C, YPD
Method in brief: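 For this measurement, the tRNA-Arg(CCU) gene was varied by chemical synthesis at a 3% per-site mutation rate across 69 sites, and each variant was placed at the native genomic locus in Saccharomyces cerevisiae. The pooled strains went through a 24-hour competition in YPD at 37°C in six parallel replicates, with amplicons from start and end populations read by 100-nucleotide paired-end sequencing. Darwinian fitness relative to wild type followed from the change in each genotype's frequency. Genotypes needed ≥ 100 starting reads, and estimates < 0.5 were set to 0.5.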

Row | Variant | yeast fitness
1 | G9C A15C A36U A43U | 0.738
2 | G9C C46U | 0.896
3 | G9A U19G A45G | 0.528
4 | G9A U16C A20G A42G G68U | ≤ 0.5
5 | G9A G58C U59C | 0.632
6 | G9A U13C | 0.893
7 | G9A U47A | 0.796
8 | G9C C60G G67A | 0.572
9 | G9C A15G C27A C31G C61U | ≤ 0.5
10 | G9A U13A U32A | 0.839
11 | G9C C24U A37C C61G | ≤ 0.5
12 | G9C C22U C33G A43U A45U C46G U54A A65U | 0.67
13 | G9A U64C | 0.985
14 | G9A U64A | 0.811
15 | G9C A37G C55G C60G | 0.524
16 | G9A U19C C33U A40U U59A | ≤ 0.5
17 | G9A U19G C66U | 0.64
18 | G9C G10A G12C A45U C60A | ≤ 0.5
19 | G9C A36C A37G U64C | ≤ 0.5
20 | G9A U26A A43U | 0.616
21 | G9C A14U A69G | ≤ 0.5

Row | Variant | yeast fitness
22 | G9C A20C C31A A57C C66A A69U | 0.572
23 | G9A U54C C61G | 0.565
24 | G9A U16C C29G U53A | ≤ 0.5
25 | G9A U13C C29G | ≤ 0.5
26 | G9A U28A C55U G68A | ≤ 0.5
27 | G9C C27U G41A | 0.728
28 | G9A G39A | 0.999
29 | G9C A14G A70G | 0.746
30 | G9C A14G G67A | ≤ 0.5
31 | G9A U32G A40C C46G | ≤ 0.5
32 | G9A U13C C29G A69U | 0.53
33 | G9A G48A | 0.955
34 | G9A G48C | 0.985
35 | G9A U26A U28C C55U G58A U59C | 0.555
36 | G9C C27U A42U G63C | ≤ 0.5
37 | G9A U19G A57G | 0.503
38 | G9C A15C A45C C49U C62G C66U | 0.591
39 | G9C A36G | 0.691
40 | G9C A36U | 0.618
41 | G9A U32C C33G A37G G52A C55U | 0.558
42 | G9C A45C | 0.587

Row | Variant | yeast fitness
43 | G9C A45U | 0.771
44 | G9C C62U G67C | ≤ 0.5
45 | G9C A40U | 0.756
46 | G9C C34G G52A G56A | ≤ 0.5
47 | G9C C29U A36U G67A | 0.501
48 | G9A U16C U32G G48C G58C | ≤ 0.5
49 | G9A U16C C30G C34G A40G C61A C62U G63C | 0.666
50 | G9C C11U C22G A65U | ≤ 0.5
51 | G9C C27A C55U | ≤ 0.5
52 | G9C A43C A57U G63A | ≤ 0.5
53 | G9C A15C | 0.609
54 | G9C A15U | 0.603
55 | G9A G44A | 0.983
56 | G9C C22U U47C | 0.694
57 | G9C C31G A40C G50C C55U C60G A69G | 0.549
58 | G9A G48A A69U | 1.07
59 | G9A G48A A69C | 0.87
60 | G9A G48C G52A | ≤ 0.5
61 | G9A G51A A57G | ≤ 0.5
62 | G9C C27G C30G A40U C49U | ≤ 0.5
63 | G9A U32G C49G C55A | ≤ 0.5

Row | Variant | yeast fitness
64 | G9A G41A A69C | 0.558
65 | G9A U32C | 0.943
66 | G9C A37G G41A | ≤ 0.5
67 | G9A U13C U19C | 0.907
68 | G9C G10A C29U A37U C62U G67A A70C | ≤ 0.5
69 | G9C A15U A21C C29A | 0.773
70 | G9A G67C | 0.932
71 | G9A G67A | 0.883
72 | G9C C31G C66A G68C | 0.553
73 | G9C C22G A57C | ≤ 0.5
74 | G9C C27G C60U A69U | ≤ 0.5
75 | G9A U26G C46U | 0.726
76 | G9A G52A G56U | ≤ 0.5
77 | G9A U16G | 0.799
78 | G9A U59C A69U | 0.776
79 | G9C C34G C61U | 0.553
80 | G9C C29U | 0.674
81 | G9A U19A A43G A69C | 0.541
82 | G9C A14G A43C | ≤ 0.5
83 | G9C A15G C49A A69U | ≤ 0.5

Source: the RNAGym collection of RNA variant scans (doi:10.1126/science.aae0568)
